Results: ChEMBL document CHEMBL1149447, “Synthesis of 2,5-thiazole butanoic acids as potent and selective alpha(v)beta3 integrin receptor antagonists with improved oral pharmacokinetic properties” (Bioorg Med Chem Lett, 2006)

Tests used:
[1] = biological target: Integrin alpha-V/beta-3 (Homo sapiens, UniProt P05106+P06756); assay: Inhibition of Integrin alphaV Beta3 receptor by solid-phase receptor binding assay; type: protein-complex assay
[2] = biological target: Integrin alpha-IIb/beta-3 (Homo sapiens, UniProt P05106+P08514); assay: Inhibition of Integrin alphaIIb Beta3 receptor by solid-phase receptor binding assay; type: protein-complex assay
[3] = biological target: Integrin alpha-V/beta-6 (Homo sapiens, UniProt P06756+P18564); assay: Inhibition of Integrin alphaV Beta6 receptor in HT29 cells by solid-phase receptor binding assay; type: cell-based, HT-29
[4] = Volume of distribution in rat; type: ADME, organism-based; settings: in vivo, read-out: Vdss
Outline: (§1)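 Rats were given the compound both orally and intravenously. Oral and IV AUC are each normalized to dose (µg h/ml per mg/kg). The same rat study also reports oral bioavailability (%F), half-life (h), Cmax (µg/mL), clearance (mL/min/kg) and terminal volume Vz (mL/kg).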

[5] = Bioavailability in rat; type: ADME, organism-based; settings: in vivo; outline: as §1
[6] = Half life in rat; type: ADME, organism-based; settings: in vivo; outline: as §1
[7] = tested on: Rattus norvegicus; assay: AUC/dose(mg/kg) in orally dosed rat; type: ADME, organism-based, Plasma; settings: in vivo, po; outline: as §1
[8] = tested on: Rattus norvegicus; assay: AUC/dose(mg/kg) in iv dosed rat; type: ADME, organism-based, Plasma; settings: in vivo; outline: as §1
[9] = Cmax in rat; type: ADME, organism-based; settings: in vivo; outline: as §1
[10] = Clearance in rat; type: ADME, organism-based; settings: in vivo; outline: as §1
[11] = Bioavailability in dog; type: ADME, organism-based, Canis lupus familiaris; settings: in vivo
[12] = Half life in dog; type: ADME, organism-based, Canis lupus familiaris; settings: in vivo
[13] = Bioavailability in cynomonkey; type: ADME, organism-based, Macaca fascicularis; settings: cynomolgus monkey, in vivo
[14] = Half life in cynomonkey; type: ADME, organism-based, Macaca fascicularis; settings: cynomolgus monkey, in vivo

Sequence of Integrin alpha-IIb/beta-3 (P05106 27-788 limits assumed): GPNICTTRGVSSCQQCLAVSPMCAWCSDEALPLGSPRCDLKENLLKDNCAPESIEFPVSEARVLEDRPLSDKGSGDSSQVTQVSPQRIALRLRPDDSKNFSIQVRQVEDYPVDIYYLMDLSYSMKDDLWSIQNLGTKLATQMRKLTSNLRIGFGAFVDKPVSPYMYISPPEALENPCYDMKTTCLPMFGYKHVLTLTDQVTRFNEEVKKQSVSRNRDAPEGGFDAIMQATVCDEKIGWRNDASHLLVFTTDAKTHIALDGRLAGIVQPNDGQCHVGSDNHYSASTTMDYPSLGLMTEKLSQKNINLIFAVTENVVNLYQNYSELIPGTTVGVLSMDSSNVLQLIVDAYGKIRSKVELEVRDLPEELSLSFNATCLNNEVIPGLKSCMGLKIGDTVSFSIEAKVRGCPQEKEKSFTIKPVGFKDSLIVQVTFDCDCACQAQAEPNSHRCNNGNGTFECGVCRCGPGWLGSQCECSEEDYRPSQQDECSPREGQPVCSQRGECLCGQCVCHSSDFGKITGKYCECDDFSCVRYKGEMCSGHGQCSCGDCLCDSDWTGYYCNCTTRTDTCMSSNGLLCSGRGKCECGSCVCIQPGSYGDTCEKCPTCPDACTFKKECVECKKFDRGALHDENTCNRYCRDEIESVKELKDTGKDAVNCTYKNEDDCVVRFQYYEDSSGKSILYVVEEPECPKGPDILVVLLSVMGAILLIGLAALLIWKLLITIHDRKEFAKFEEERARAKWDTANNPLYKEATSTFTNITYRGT
Sequence of Integrin alpha-IIb/beta-3 (P08514 32-887 limits assumed): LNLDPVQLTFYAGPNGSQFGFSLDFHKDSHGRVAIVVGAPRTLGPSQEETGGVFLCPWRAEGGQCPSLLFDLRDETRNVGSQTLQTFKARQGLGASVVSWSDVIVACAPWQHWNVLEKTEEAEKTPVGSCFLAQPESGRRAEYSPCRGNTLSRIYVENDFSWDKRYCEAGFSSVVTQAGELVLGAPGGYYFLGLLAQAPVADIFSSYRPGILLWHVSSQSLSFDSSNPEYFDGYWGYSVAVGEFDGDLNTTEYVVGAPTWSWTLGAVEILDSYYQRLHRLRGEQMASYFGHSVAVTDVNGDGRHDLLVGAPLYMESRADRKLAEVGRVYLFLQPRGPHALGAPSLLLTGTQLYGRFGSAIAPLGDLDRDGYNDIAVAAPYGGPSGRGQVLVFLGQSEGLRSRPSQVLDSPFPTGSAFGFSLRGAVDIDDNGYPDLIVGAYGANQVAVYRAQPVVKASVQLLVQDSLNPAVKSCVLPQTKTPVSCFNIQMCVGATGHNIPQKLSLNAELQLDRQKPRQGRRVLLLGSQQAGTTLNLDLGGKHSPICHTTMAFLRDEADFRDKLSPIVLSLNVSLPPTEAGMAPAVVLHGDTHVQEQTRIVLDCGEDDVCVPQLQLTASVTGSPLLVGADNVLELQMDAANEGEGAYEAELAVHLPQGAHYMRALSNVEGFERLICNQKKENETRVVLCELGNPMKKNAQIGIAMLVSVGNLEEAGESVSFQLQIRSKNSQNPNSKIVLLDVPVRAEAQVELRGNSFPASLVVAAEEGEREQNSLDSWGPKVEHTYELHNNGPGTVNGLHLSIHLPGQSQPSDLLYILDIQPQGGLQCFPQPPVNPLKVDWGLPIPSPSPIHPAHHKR
Sequence of Integrin alpha-IIb/beta-3 (P08514 891-1039 limits assumed): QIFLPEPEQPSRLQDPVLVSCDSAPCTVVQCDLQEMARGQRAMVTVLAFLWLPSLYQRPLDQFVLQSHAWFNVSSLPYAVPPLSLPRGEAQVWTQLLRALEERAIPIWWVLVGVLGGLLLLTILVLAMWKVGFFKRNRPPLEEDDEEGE
Sequence of Integrin alpha-V/beta-3 (P05106 27-788 limits assumed): as the sequence (P05106 27-788 limits assumed) above
Sequence of Integrin alpha-V/beta-3 (P06756 31-889 limits assumed): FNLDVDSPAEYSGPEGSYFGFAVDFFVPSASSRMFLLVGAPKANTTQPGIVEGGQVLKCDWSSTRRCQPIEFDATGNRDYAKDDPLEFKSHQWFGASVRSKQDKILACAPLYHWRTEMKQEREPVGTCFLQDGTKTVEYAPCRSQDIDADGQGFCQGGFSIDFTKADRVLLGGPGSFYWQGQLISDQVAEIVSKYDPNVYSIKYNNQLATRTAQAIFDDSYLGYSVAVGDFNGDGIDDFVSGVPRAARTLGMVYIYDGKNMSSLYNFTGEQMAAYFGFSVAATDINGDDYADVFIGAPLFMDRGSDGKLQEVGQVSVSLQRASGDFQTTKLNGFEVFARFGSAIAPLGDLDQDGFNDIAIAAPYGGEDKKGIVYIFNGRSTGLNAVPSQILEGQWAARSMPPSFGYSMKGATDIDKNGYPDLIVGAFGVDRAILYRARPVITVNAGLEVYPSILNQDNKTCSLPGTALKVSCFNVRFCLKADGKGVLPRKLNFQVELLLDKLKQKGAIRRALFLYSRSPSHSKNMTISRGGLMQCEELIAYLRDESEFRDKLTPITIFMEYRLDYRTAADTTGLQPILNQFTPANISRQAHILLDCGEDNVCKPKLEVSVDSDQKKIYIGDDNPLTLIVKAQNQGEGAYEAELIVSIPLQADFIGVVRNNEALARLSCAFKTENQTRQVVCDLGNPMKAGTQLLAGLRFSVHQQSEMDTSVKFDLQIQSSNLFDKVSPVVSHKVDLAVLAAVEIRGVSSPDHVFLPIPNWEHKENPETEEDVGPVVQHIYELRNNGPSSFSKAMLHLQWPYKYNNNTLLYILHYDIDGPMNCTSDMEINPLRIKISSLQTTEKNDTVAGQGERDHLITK
Sequence of Integrin alpha-V/beta-3 (P06756 891-1048 limits assumed): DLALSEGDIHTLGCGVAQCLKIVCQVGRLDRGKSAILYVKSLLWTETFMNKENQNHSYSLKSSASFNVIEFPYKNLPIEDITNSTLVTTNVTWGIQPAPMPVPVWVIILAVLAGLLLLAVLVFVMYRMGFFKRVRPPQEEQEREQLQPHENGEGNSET
Sequence of Integrin alpha-V/beta-6 (P06756 31-889 limits assumed): as the sequence (P06756 31-889 limits assumed) above
Sequence of Integrin alpha-V/beta-6 (P06756 891-1048 limits assumed): as the sequence (P06756 891-1048 limits assumed) above
Sequence of Integrin alpha-V/beta-6 (P18564 22-788 limits assumed): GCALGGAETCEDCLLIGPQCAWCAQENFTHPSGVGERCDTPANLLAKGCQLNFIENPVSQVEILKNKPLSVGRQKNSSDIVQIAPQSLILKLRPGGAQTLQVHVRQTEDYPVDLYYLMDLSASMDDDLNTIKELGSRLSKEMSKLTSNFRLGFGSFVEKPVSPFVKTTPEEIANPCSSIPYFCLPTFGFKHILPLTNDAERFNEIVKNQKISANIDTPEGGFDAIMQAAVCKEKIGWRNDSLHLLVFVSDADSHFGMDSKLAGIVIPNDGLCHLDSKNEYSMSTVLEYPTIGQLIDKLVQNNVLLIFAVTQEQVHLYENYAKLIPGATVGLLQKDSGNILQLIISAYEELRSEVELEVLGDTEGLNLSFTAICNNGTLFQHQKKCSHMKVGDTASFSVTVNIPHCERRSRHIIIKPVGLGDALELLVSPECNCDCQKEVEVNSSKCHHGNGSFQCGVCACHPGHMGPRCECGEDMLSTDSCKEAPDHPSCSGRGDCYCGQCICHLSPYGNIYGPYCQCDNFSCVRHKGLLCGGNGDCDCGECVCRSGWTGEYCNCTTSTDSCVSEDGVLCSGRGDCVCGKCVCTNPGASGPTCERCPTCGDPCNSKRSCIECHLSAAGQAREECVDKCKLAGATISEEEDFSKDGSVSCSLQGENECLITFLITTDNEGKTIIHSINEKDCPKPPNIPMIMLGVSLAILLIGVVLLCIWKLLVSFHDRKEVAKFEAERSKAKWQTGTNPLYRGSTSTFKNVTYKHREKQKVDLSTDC

| Structure (SMILES) | IC50 [1] [nM] | IC50 [2] [nM] | IC50 [3] [nM] | Vd [4] [L/kg] | bioavailability [5] [%] | half-life [6] [min] | AUC/dose [7] [µg·h/mL] | AUC/dose [8] [µg·h/mL] | Cmax [9] [ng/mL] | clearance [10] [mL/min/kg] | further results |
| --- | --- | --- | --- | --- | --- | --- | --- | --- | --- | --- | --- |
| O=C(O)C[C@H](Cc1csc(CCCCNc2cc(N3CCOCC3)ccn2)n1)c1ccc2c(c1)OCO2 | 1.56 | – | – | – | – | – | – | – | – | – | – |
| O=C(O)C[C@H](Cc1csc(CCCCNc2cc(N3CCCC3)ccn2)n1)c1ccc2c(c1)OCO2 | 1.26 | – | – | – | – | – | – | – | – | – | – |
| O=C(O)CC(Cc1csc(CCCc2ccc3c(n2)NCCC3)n1)c1ccc(F)c(F)c1 (configuration not stated) | 3.49 | 484 | 2120 | – | – | – | – | – | – | – | – |
| O=C(O)C[C@H](Cc1csc(CCCCNc2cc(N3CCSCC3)ccn2)n1)c1ccc2c(c1)OCO2 | 1.7 | – | – | – | – | – | – | – | – | – | – |
| COc1ccc(C(CC(=O)O)Cc2csc(CCCCNc3cc(N4CCOCC4)ccn3)n2)cn1 (configuration not stated) | 3.54 | – | – | – | – | – | – | – | – | – | – |
| COCc1ncc(C(CC(=O)O)Cc2csc(CCCc3ccc4c(n3)NCCC4)n2)s1 (configuration not stated) | 1.2 | – | 841 | 2.68 | 90 | 426 | 1.7 | 1.9 | 3000 | 8.7 | – |
| O=C(O)CC(Cc1csc(CCCc2ccc3c(n2)NCCC3)n1)c1cnc(-c2ccc(Cl)cc2)s1 (configuration not stated) | 2.09 | 559 | 4300 | – | – | – | – | – | – | – | – |
| CN1CCNc2nc(CCCc3nc(CC(CC(=O)O)c4ccc5c(c4)OCO5)cs3)ccc21 (configuration not stated) | 0.61 | – | – | – | – | – | – | – | – | – | – |
| O=C(O)CC(Cc1csc(CCCc2ccc3c(n2)NCCC3)n1)c1ccc2c(c1)OCO2 (configuration not stated) | 1.18 | 263 | 2390 | 0.897 | > 100 | 420 | 6.8 | 5.2 | 19600 | 3.3 | – |
| COc1ccc(C(CC(=O)O)Cc2csc(CCCc3ccc4c(n3)NCCC4)n2)cc1F (configuration not stated) | 2.17 | 405 | 3260 | 1.29 | 95 | 258 | 1.8 | 1.9 | 9100 | 9 | – |
| COc1ccc(C(CC(=O)O)Cc2csc(CCCc3ccc4c(n3)NCCC4)n2)cn1 (configuration not stated) | 1.23 | – | 1320 | 2.95 | > 100 | 378 | 1.6 | 1.4 | 6600 | 12.3 | – |
| O=C(O)CC(Cc1csc(CCCc2ccc3c(n2)NCCC3)n1)c1ccc(Cl)cc1 (configuration not stated) | 3.81 | 636 | 2440 | – | – | – | – | – | – | – | – |
| COc1ccc(C(CC(=O)O)Cc2csc(CCCCNc3cc(N4CCSCC4)ccn3)n2)cn1 (configuration not stated) | 3.73 | – | – | – | – | – | – | – | – | – | – |
| Cc1ccc(C(CC(=O)O)Cc2csc(CCCc3ccc4c(n3)NCCC4)n2)cc1 (configuration not stated) | 11.1 | 2000 | 5060 | – | – | – | – | – | – | – | – |
| COc1cc(OC)cc(C(CC(=O)O)Cc2csc(CCCc3ccc4c(n3)NCCC4)n2)c1 (configuration not stated) | 1.54 | 350 | 1740 | 2.04 | 98 | 366 | 2.2 | 2.2 | 6100 | 7.3 | – |
| COc1ccc(C(CC(=O)O)Cc2csc(CCCCNc3cc(N4CCCC4)ccn3)n2)cn1 (configuration not stated) | 3 | – | – | – | – | – | – | – | – | – | – |
| O=C(O)CC(Cc1csc(CCCc2ccc3c(n2)NCCC3)n1)c1cnc(C2CC2)s1 (configuration not stated) | 1.22 | – | 313 | 1.02 | > 100 | 204 | 2.5 | 2.4 | 22000 | 6.8 | – |
| O=C(O)C[C@H](Cc1csc(CCCc2ccc3c(n2)NCCC3)n1)c1ccc2c(c1)OCO2 | – | – | – | – | – | – | – | – | – | – | bioavailability [11]: 60%; half-life [12]: 780 min; bioavailability [13]: 64%; half-life [14]: 672 min |
| Cc1nc2cc(C(CC(=O)O)Cc3csc(CCCc4ccc5c(n4)NCCC5)n3)ccc2s1 (configuration not stated) | 2.82 | 95.1 | > 10000 | – | – | – | – | – | – | – | – |
| O=C(O)CC(Cc1nc(CCCc2ccc3c(n2)NCCC3)no1)c1ccc2c(c1)OCO2 (racemic) | – | – | – | 0.733 | 95 | 84 | 1.5 | 1.6 | 12000 | 10.9 | – |
| COc1ccc(C(CC(=O)O)Cc2csc(CCCc3ccc4c(n3)NCCN4C)n2)cn1 (configuration not stated) | 1.24 | – | – | – | – | – | – | – | – | – | – |
| O=C(O)CC(Cc1csc(CCCc2ccc3c(n2)NCCC3)n1)c1cnc(-c2ccccc2)s1 (configuration not stated) | 1.77 | 252 | 2670 | – | – | – | – | – | – | – | – |
| O=C(O)CC(Cc1csc(CCCc2ccc3c(n2)NCCC3)n1)c1cccc(F)c1 (configuration not stated) | 2.8 | 559 | 1310 | – | – | – | – | – | – | – | – |
